Results taken from PMC10041999 (Journal of chemical information and modeling, 2022).

Biological target: T1, VapC1 (Haemophilus influenzae, UniProt Q4QNL7)
T1 sequence (Q4QNL7 1-134): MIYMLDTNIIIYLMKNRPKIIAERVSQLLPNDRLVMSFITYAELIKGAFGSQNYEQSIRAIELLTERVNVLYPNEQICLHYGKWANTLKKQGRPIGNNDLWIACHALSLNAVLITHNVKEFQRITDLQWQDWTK
Test: Biochemical VapC1 ribonuclease activity assay
Set-up: species or system nontypeable Haemophilus influenzae
Method in brief: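 Purified VapC1 (296 nM final) was preincubated with test compound, aurintricarboxylic acid positive control or DMSO for 30 min at room temperature in 1X RNaseAlert reaction buffer. Custom RNA substrate (5' Cy5, 3' Iowa Black RQ quencher; 100 nM final) was then added. Fluorescence (Ex 618, Em 671 nm) was read immediately and at 75 min. Activity was taken as the change between readings. Concentration-response used eleven concentrations.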

## Clc1ccc(C(c2ccc(Cl)cc2)n2cc[n+](C[C@@H](OCc3ccc(Cl)cc3Cl)c3ccc(Cl)cc3Cl)c2)cc1 [NCGC00015233]
  VapC1 inhibitor (result in words): confirmed VapC1 inhibtors
